ChEMBL document CHEMBL5678806, “NMS-P937, an orally available, specific small-molecule polo-like kinase 1 inhibitor with antitumor activity in solid and hematologic malignancies” (Mol Cancer Ther, 2012)
The source made the active and inactive calls. No cut-off for these calls is given here.

Experiments:
HL-60 = experiment: Antitumor activity against human HL-60 cells xenografted in nu/nu mouse assessed as tumor growth inhibition at 60 mg/kg, po administered for 10 days relative to control; type: functional; conditions: HL-60, 240 h, time 10 day, read-out: TGI
HT-29 = experiment: Antitumor activity against human HT-29 cells xenografted in nu/nu mouse assessed as tumor growth inhibition at 60 mg/kg, po administered for 10 days; type: functional, organism-based; conditions: time 10.0 day
Calu-3 = experiment: Antiproliferative activity against human Calu-3 cells assessed as inhibition of cell growth incubated for 72 hrs by cell-titer glo assay; type: functional, cell-based; conditions: Calu-3, 72 h
Method in brief: (§1)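 Cells seeded 10,000–30,000/cm² (adherent) or 100,000/mL (suspension) in medium with 10% fetal calf serum; after 24 h treated in duplicate with serial dilutions for 72 h. Viable cells read by CellTiter-Glo luminescence; IC50 from sigmoidal fit; at least two independent experiments.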

SR = experiment: Antiproliferative activity against human SR cells assessed as inhibition of cell growth incubated for 72 hrs by cell-titer glo assay; type: functional, cell-based
[1] = target: G protein-coupled receptor kinase 6 (Homo sapiens) (UniProt P43250); experiment: Inhibition of N-terminal 6His-tagged recombinant full-length human GRK6 expressed in baculovirus infected Sf21 cells assessed as residual activity at 1 uM relative to control
[2] = Oral bioavailability in Beagle dog at 5 mg/kg by LC-MS analysis; type: ADME, organism-based, Canis lupus familiaris; conditions: in vivo
A2780 [3] = experiment: Induction of DNA damage in human A2780 cells assessed as H2AX phosphorylation at 0.5 to 1 uM incubated for 8 hrs by Western blotting analysis; type: functional, cell-based; conditions: dose 0.5-1 µM
MV4-11 = experiment: Antiproliferative activity against human MV4-11 cells assessed as inhibition of cell growth incubated for 72 hrs by cell-titer glo assay; type: functional, cell-based; conditions: MV4-11, 72 h
Method in brief: (§2)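 Cells from ATCC or ECACC, kept in supplier-recommended medium with 1% penicillin-streptomycin at 37°C, 5% CO₂. Seeded at 10,000–30,000/cm² (adherent) or 100,000/mL (nonadherent) in medium with 10% fetal calf serum. Dosed after 24 h in duplicate with serial dilutions. Viable cells read by CellTiter-Glo 72 h later. IC50 from sigmoidal fit. At least two independent experiments.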

[4] = target: Tyrosine-protein kinase ZAP-70 (Homo sapiens, UniProt P43403); experiment: Inhibition of ZAP70 (unknown origin) in presence of [gamma-33P]ATP
U2OS = experiment: Induction of apoptosis in human U2OS cells assessed as colocalization of cells by measuring activation of caspase 3 incubated for 24 hrs by DRAQ 5 staining based high content imaging assay relative to control; type: functional
[5] = target: MAP kinase-activated protein kinase 2 (Homo sapiens, UniProt P49137); experiment: Inhibition of MAPKAPK2 (unknown origin) in presence of [gamma-33P]ATP
[6] = target: ALK tyrosine kinase receptor (Homo sapiens) (UniProt Q9UM73); experiment: Inhibition of N-terminal His6-tagged recombinant human ALK (1058 to end residues) expressed in baculovirus infected Sf21 cells assessed as residual activity at 0.1 uM relative to control
Casein kinase 2 = Casein kinase 2 (Homo sapiens, UniProt P67870+P68400+P19784+Q8NEV1); experiment: Inhibition of alpha-subunit N-terminal 6His- and beta-subunit N-terminal GST-tagged recombinant human CK2 expressed in baculovirus infected Sf21 cells assessed as residual activity at 1 uM relative to control
[7] = Inhibition of AUR1 (unknown origin) in presence of [gamma-33P]ATP; parameters: species or system Homo sapiens
COLO-741 = experiment: Antiproliferative activity against human COLO-741 cells assessed as inhibition of cell growth incubated for 72 hrs by cell-titer glo assay; type: functional, cell-based; conditions: COLO-741, 72 h; method in brief: as §1
NCI-H522 = experiment: Antiproliferative activity against human NCI-H522 cells assessed as inhibition of cell growth incubated for 72 hrs by cell-titer glo assay; type: functional, cell-based; conditions: NCI-H522, 72 h; method in brief: as §2
NCI-H23 = experiment: Antiproliferative activity against human NCI-H23 cells assessed as inhibition of cell growth incubated for 72 hrs by cell-titer glo assay; type: functional, cell-based; conditions: NCI-H23, 72 h; method in brief: as §2
Caco-2 = experiment: Antiproliferative activity against human Caco-2 cells assessed as inhibition of cell growth incubated for 72 hrs by cell-titer glo assay; type: functional, cell-based; conditions: Caco-2, 72 h; method in brief: as §1
[8] = target: Ribosomal protein S6 kinase alpha-2 (Homo sapiens) (UniProt Q15349); experiment: Inhibition of N-terminal His6-tagged recombinant full-length human Rsk3 expressed in Sf21 cells assessed as residual activity at 1 uM relative to control
MIA PaCa-2 = experiment: Antiproliferative activity against human MIA PaCa-2 cells assessed as inhibition of cell growth incubated for 72 hrs by cell-titer glo assay; type: functional, cell-based; conditions: MIA PaCa-2, 72 h; method in brief: as §2
A2780 [9] = experiment: In vivo inhibition of PLK1 in human A2780 cells xenografted in nu/nu mouse assessed as decreased TCTP phosphorylation on Ser46 at 60 mg/kg, po administered for 6 to 12 hrs by immunohistochemistry analysis; type: functional, organism-based; conditions: time lower 6.0 hrs, time upper […]
[10] = Clearance in nu/nu mouse at 10 mg/kg, iv by LC-MS analysis; type: ADME, organism-based; conditions: in vivo
A2780 [11] = experiment: Induction of cell cycle arrest in human A2780 cells assessed as accumulation of cells in G2/M phase by measuring PLK1 phosphorylation on Thr210 incubated for 24 hrs by Western blotting analysis; type: functional, cell-based; conditions: dose 0.02-0.2 µmol/L
Method in brief: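 A2780 ovarian carcinoma cells treated 24 h with a range of concentrations, with DMSO and nocodazole controls. 20 µg protein extract separated by SDS-PAGE and immunoblotted with chemiluminescent detection. Probed for total and phospho-Thr210 PLK1, phospho-Ser10 histone H3, phospho-Thr199 NPM and phospho-Tyr15 CDK1. Total NPM, tubulin and total CDK1 served as loading controls.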

[12] = target: cGMP-dependent protein kinase 1 (Homo sapiens) (UniProt Q13976); experiment: Inhibition of N-terminal 6His-tagged recombinant, full-length human PKG1alpha expressed in baculovirus infected Sf21 cells assessed as residual activity at 0.1 uM relative to control
KM12 = experiment: Antiproliferative activity against human KM12 cells assessed as inhibition of cell growth incubated for 72 hrs by cell-titer glo assay; type: functional, cell-based; conditions: KM12, 72 h
Method in brief: (§3)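 Cells seeded at 10,000–30,000/cm² (adherent) or 100,000/mL (nonadherent) in medium with 10% fetal calf serum; after 24 h, treated in duplicate with serial dilutions for 72 h. Viable cell number read by CellTiter-Glo luminescence; IC50 from sigmoidal fit; at least two independent experiments.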

PC-3 = experiment: Antiproliferative activity against human PC-3 cells assessed as inhibition of cell growth incubated for 72 hrs by cell-titer glo assay; type: functional, cell-based; conditions: PC-3, 72 h; method in brief: as §2
Activated CDC42 kinase 1 = Activated CDC42 kinase 1 (Homo sapiens, UniProt Q07912); experiment: Inhibition of ACK1 (unknown origin) in presence of [gamma-33P]ATP
KARPAS-299 = experiment: Antiproliferative activity against human KARPAS-299 cells assessed as inhibition of cell growth incubated for 72 hrs by cell-titer glo assay; type: functional, cell-based; conditions: KARPAS-299, 72 h; method in brief: as §3
A-375 = experiment: Antiproliferative activity against human A-375 cells assessed as inhibition of cell growth incubated for 72 hrs by cell-titer glo assay; type: functional, cell-based; conditions: A-375, 72 h; method in brief: as §1

Sequence of cGMP-dependent protein kinase 1 (Homo sapiens) (Q13976 whole entry): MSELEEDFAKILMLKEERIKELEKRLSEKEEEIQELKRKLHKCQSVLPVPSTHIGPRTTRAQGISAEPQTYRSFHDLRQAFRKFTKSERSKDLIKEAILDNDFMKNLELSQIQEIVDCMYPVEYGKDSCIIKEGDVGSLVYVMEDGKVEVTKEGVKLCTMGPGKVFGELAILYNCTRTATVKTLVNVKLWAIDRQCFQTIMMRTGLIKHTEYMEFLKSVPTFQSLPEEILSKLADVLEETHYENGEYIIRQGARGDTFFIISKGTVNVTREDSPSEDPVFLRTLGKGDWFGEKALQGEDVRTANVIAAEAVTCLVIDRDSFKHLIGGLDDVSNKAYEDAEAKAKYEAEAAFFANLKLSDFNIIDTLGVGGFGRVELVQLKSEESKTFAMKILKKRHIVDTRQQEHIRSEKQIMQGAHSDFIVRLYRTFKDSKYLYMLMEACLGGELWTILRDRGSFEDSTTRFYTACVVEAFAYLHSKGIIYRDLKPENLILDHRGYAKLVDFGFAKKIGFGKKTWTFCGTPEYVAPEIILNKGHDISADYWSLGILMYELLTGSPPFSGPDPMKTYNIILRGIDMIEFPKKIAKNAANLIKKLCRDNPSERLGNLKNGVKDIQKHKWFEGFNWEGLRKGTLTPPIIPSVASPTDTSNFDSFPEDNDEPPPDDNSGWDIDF
Sequence of MAP kinase-activated protein kinase 2 (P49137 whole entry): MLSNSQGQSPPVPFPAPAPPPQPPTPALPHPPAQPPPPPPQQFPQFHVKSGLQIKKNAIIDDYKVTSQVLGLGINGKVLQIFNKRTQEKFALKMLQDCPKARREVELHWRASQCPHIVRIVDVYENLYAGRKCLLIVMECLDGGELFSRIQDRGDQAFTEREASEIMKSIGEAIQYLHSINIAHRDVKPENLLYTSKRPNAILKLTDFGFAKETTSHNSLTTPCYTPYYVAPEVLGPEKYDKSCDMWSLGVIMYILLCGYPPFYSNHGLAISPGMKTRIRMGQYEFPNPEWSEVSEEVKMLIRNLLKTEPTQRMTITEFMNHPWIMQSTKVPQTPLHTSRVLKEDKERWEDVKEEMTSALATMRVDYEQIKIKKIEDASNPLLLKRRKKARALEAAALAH
Sequence of G protein-coupled receptor kinase 6 (Homo sapiens) (P43250 whole entry, looked up): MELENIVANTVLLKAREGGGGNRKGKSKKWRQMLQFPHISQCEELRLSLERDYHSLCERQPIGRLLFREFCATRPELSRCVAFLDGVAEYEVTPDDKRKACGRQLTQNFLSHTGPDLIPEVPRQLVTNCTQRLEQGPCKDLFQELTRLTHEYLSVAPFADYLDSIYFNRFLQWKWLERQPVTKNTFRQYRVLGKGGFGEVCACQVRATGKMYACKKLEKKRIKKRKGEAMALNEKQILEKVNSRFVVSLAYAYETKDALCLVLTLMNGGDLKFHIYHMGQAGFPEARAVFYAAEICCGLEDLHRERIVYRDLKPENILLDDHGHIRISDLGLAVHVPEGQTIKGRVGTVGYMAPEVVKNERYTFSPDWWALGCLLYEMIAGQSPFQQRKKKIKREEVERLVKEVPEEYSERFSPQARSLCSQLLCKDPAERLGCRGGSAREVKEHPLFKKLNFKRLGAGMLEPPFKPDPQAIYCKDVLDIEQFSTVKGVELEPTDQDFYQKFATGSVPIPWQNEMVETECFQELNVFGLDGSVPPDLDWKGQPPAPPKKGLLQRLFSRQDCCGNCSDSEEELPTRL
Sequence of Activated CDC42 kinase 1 (Q07912 whole entry): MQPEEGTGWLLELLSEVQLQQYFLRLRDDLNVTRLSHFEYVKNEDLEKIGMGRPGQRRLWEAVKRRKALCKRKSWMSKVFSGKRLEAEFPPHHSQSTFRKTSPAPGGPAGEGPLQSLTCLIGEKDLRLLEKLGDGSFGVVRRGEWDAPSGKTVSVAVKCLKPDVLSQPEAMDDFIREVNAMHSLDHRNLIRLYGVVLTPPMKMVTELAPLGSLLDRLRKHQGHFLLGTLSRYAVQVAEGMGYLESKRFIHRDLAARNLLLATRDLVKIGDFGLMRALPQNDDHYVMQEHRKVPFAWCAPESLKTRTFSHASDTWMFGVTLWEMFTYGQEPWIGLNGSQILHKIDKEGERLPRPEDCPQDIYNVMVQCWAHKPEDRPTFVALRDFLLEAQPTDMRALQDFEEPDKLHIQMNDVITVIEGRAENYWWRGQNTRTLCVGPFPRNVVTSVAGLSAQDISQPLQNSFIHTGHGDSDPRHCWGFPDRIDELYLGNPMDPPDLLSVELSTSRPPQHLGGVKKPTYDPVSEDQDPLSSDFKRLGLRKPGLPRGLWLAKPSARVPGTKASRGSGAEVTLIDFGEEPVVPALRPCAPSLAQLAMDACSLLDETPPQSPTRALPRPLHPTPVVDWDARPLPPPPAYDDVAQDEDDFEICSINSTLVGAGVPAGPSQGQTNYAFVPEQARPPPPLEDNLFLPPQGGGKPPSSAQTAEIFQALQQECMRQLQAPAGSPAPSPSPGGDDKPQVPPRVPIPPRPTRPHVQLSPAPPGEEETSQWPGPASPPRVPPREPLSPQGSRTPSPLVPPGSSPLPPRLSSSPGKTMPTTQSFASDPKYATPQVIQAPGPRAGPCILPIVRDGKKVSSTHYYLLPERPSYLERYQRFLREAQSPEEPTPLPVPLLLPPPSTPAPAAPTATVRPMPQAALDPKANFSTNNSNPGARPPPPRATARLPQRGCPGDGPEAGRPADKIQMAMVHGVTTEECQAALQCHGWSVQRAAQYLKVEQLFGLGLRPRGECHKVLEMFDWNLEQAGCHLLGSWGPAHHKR
Sequence of ALK tyrosine kinase receptor (Homo sapiens) (Q9UM73 19-1620 limits assumed): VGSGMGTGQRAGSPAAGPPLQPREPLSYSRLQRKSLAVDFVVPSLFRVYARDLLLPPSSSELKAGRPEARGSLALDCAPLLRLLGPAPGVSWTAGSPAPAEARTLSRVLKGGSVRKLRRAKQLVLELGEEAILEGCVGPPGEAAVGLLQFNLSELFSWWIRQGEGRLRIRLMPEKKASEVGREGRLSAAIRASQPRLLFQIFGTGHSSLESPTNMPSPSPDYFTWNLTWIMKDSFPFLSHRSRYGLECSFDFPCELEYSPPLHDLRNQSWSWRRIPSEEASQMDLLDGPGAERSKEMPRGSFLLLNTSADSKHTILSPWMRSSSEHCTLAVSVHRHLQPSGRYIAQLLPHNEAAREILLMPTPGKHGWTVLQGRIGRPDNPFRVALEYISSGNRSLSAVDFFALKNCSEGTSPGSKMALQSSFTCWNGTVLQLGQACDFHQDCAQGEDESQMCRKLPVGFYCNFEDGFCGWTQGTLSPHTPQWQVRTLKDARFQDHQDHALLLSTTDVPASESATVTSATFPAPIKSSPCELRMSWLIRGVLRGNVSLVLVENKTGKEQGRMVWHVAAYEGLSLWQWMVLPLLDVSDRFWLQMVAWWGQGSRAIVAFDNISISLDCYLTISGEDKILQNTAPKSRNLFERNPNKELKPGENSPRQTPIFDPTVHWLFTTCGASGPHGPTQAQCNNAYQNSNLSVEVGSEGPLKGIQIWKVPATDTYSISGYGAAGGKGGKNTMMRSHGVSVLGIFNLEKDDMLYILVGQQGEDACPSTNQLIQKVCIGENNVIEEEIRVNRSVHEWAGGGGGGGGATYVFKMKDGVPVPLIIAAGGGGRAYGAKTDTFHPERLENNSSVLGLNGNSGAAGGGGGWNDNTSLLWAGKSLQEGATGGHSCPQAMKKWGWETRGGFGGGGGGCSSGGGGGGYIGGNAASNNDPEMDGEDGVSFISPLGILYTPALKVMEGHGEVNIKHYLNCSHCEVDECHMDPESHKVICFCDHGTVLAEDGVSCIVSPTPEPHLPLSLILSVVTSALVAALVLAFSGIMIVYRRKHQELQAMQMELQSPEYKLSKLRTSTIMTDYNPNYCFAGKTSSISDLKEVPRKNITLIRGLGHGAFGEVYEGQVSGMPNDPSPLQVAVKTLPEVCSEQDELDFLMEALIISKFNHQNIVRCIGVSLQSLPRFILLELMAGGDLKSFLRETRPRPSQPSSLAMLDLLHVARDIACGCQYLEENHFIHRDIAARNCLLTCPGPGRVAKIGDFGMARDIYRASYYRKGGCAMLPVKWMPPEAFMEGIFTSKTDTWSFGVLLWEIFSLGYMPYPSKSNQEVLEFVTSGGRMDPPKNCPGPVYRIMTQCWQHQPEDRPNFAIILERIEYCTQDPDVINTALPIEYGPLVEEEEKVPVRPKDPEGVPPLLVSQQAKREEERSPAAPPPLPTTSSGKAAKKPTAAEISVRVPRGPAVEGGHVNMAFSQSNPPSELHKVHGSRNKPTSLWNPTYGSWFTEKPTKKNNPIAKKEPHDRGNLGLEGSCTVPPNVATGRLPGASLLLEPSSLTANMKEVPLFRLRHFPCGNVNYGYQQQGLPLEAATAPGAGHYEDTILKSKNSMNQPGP
Sequence of Tyrosine-protein kinase ZAP-70 (P43403 whole entry): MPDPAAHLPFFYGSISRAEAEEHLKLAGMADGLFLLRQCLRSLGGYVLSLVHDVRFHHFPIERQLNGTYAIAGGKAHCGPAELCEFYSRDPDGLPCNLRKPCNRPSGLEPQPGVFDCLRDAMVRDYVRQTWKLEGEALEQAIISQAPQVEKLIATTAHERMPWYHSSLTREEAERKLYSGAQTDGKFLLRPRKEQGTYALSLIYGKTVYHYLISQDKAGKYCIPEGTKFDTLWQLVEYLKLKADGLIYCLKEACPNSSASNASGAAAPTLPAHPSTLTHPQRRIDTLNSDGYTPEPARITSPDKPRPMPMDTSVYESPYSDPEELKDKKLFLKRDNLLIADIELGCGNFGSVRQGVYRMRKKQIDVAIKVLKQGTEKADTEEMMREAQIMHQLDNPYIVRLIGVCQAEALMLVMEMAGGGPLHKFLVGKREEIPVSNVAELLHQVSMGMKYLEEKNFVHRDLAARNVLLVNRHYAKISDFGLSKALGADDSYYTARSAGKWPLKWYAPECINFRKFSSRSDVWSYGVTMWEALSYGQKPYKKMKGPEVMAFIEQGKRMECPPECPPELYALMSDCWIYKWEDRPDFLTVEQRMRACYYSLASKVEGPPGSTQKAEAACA

CN1CCN(c2ccc(OC(F)(F)F)c(Nc3ncc4c(n3)-c3c(c(C(N)=O)nn3CCO)CC4)c2)CC1 [ONVANSERTIB]
inhibition in vivo at 60 mg/kg (HL-60): 98%
TGI (HT-29): Active
IC50 (Calu-3): 629 nM
IC50 (SR): 47 nM
Activity [1]: 93%
F [2]: 63%
Activity (A2780 [3]): Active
IC50 (MV4-11): 58 nM
IC50 [4]: > 10000 nM
Activity (U2OS): 13%
IC50 [5]: > 10000 nM
Activity [6]: 145%
Activity (Casein kinase 2): 42%
IC50 [7]: > 10000 nM
IC50 (COLO-741): 108 nM
IC50 (NCI-H522): 34 nM
IC50 (NCI-H23): 56 nM
IC50 (Caco-2): 4760 nM
Activity [8]: 84%
IC50 (MIA PaCa-2): 112 nM
inhibition (A2780 [9]): Active
clearance [10]: 39.4 mL/min/kg
Activity (A2780 [11]): Dose-Dependent Effect
Activity [12]: 113%
IC50 (KM12): 277 nM
IC50 (PC-3): 152 nM
IC50 (Activated CDC42 kinase 1): > 10000 nM
IC50 (KARPAS-299): 53 nM
IC50 (A-375): 40 nM
